Data set [1] is described as follows: Kinetic aqueous solubility. It counts as physicochemical. The conditions noted are these: PBS buffer, pH 7.4, aqueous buffer, kinetic from dmso stock. The method, boiled down: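 10 mM DMSO stocks were diluted into PBS pH 7.4 to a 500 μM target and shaken 2 h at room temperature. Samples were vacuum-filtered, diluted with acetonitrile to prevent precipitation, and scanned by UV-vis over 250–500 nm. Concentration was derived from a 3-point calibration at each compound's λmax.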

Data set [2] can be described thus: Intestinal-specific PAMPA. It counts as in vitro ADME. The following applies: pH 6.5. The method, boiled down:
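Donor solutions at nominal 500 μM came from 10 mM DMSO stocks diluted in phosphate donor buffer, pH 6.5. The acceptor buffer held 5% DMSO. The membrane was phosphatidylcholine plus cholesterol in chloroform/dodecane/hexane (5:25:70 v/v). Plates were incubated 4 h at 37 °C, covered. Acceptor UV-vis absorbance was read over 250–500 nm. Pa was calculated by the Wohnsland–Faller equation from acceptor versus equilibrium absorbance at λmax.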
Background: The PAMPA barrier holds no transporters, so it reflects passive diffusion.

The test system of data set [3] is A2780 (ovarian cancer) cells. The data set can be described thus: MTT antiproliferative assay, A2780. The conditions noted are these: for Lipophilic efficiency (LipE = pIC50 – logP): A2780; for IC50: Homo sapiens, A2780, 72 h. It counts as cell-based, human. The method, boiled down: (§1)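 Cells from ECACC were grown in MEM with 10% FBS, non-essential amino acids and penicillin-streptomycin, at 37 °C and 5% CO2. Cells were seeded at 5000 per well, left overnight, then exposed to test compound 72 h. MTT was added for 4 h, and formazan was dissolved in DMSO (60 min, 37 °C) and read at 545 nm. Compounds giving >50% inhibition at 10 μM were rerun over 0.1–30 μM for IC50. Two independent experiments used five wells each, with cisplatin as positive control.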
In general terms: Tetrazolium assays rely on reduction of a dye to a coloured formazan, in cell work by metabolically active cells.

The subject of data set [4] is MDA-MB-231 (breast cancer) cells. Kind of data set: MTT antiproliferative assay, MDA-MB-231. The following applies: for IC50: Homo sapiens, MDA-MB-231, 72 h, MDA-MB-231, MTT, 72 h; for Lipophilic efficiency (LipE = pIC50 – logP): MDA-MB-231. It counts as cell-based, human. The method, boiled down:
as §1

Data set [5] has as its system HeLa (cervical cancers) cells. Kind of data set: MTT antiproliferative assay, HeLa. The following applies: for IC50: Homo sapiens, 72 h. It is filed as cell-based, human. The method, boiled down: as §1
Data set [6] concerns MCF7 (breast cancer) cells. Kind of data set: MTT antiproliferative assay, MCF7. It counts as cell-based, human. The following applies: for IC50: MCF-7, MTT, 72 h; for Lipophilic efficiency (LipE = pIC50 – logP): MCF-7. The method, boiled down:
as §1

In brackets after ≈: the same amount, converted by molar mass. Where only a bound is given, the exact number is not on record here.

Take `COc1ccccc1CNC[C@@](C)(O)[C@@H]1CC[C@@H](C)C[C@H]1OCc1ccccc1` [Compound 12a]: the solubility (kinetic) (in general, the concentration staying in solution when a stock, usually in DMSO, is diluted into the medium) at 2 h in data set [1] is 270 ± 21 µM (≈ 107 µg/mL). The Papp (in general, a coefficient for how fast a substance crosses the barrier) at 4 h, 500 μM in data set [2] turned out to be 49.2 ± 4 ×10⁻⁶ cm/s. The “Lipophilic efficiency (LipE = pIC50 – logP)” value is reported as −0.26 in data set [3], −0.05 in data set [5] and −0.01 in data set [6]. Moreover, the IC50 (usually the midpoint of a concentration-inhibition curve) in data set [3] was determined as 7400 nM; in data set [4], 12800 nM; in data set [5], 4600 nM; in data set [6] (Homo sapiens, MCF7, 72 h), 4200 nM.
Regarding `C[C@@H]1CC[C@@H]([C@](C)(O)Cn2cnc3ccccc32)[C@H](OCc2ccccc2)C1` [Compound 15a], in data set [1], the solubility (kinetic) at 2 h worked out at 38.7 ± 2 µM (≈ 14.6 µg/mL). The compound also displayed a Papp at 4 h, 500 μM in data set [2] of 39.3 ± 4.2 ×10⁻⁶ cm/s. For the same compound, the IC50 was determined as 12300 nM in data set [3]; 16700 nM in data set [4]; 11600 nM in data set [5]; 7000 nM in data set [6] (Homo sapiens, MCF7, 72 h). In addition, in data set [6], the “Lipophilic efficiency (LipE = pIC50 – logP)” value is recorded as 0.02.
Take `C[C@@H]1CC[C@@H]([C@@](C)(O)Cn2cnc3ccccc32)[C@H](OCc2ccccc2)C1` [Compound 15b]: in data set [1], the solubility (kinetic) at 2 h was 34.6 ± 1.1 µM (≈ 13.1 µg/mL). Besides, the Papp at 4 h, 500 μM in data set [2] was 26.3 ± 4.6 ×10⁻⁶ cm/s. In addition, the IC50 in data set [3] stood at 10900 nM; in data set [4], 27600 nM; in data set [5], 6500 nM; in data set [6] (Homo sapiens, MCF7, 72 h), 9400 nM. Besides, the “Lipophilic efficiency (LipE = pIC50 – logP)” value in data set [5] is listed as 0.06; in data set [6], −0.10.
`C[C@@H]1CC[C@@H]([C@](O)(CNCc2ccccc2)COCc2ccc(F)cc2)[C@H](OCc2ccc(F)cc2)C1` [Compound 44a] yielded a solubility (kinetic) at 2 h in data set [1] of 163 ± 1.6 µM (≈ 83.1 µg/mL). For the same compound, the Papp at 4 h, 500 μM in data set [2] worked out at 28.8 ± 2.9 ×10⁻⁶ cm/s. The “Lipophilic efficiency (LipE = pIC50 – logP)” value in data set [3] is listed as −1.00; in data set [4], −0.81; in data set [5], −0.78; in data set [6], −0.59. Moreover, the IC50 in data set [3] worked out at 2200 nM; in data set [4], 1500 nM; in data set [5], 1300 nM; in data set [6] (Homo sapiens, MCF7, 72 h) it was 880 nM.
As for `C[C@@H]1CC[C@@H]([C@@](O)(CNCc2ccccc2)COCc2ccc(F)cc2)[C@H](OCc2ccc(F)cc2)C1` [Compound 44b], the kinetic solubility at 2 h in data set [1] was 97 ± 2.8 µM (≈ 49.4 µg/mL). In data set [2], this compound came in with a Papp at 4 h, 500 μM of 23.2 ± 2.7 ×10⁻⁶ cm/s. For the same compound, the “Lipophilic efficiency (LipE = pIC50 – logP)” value was −0.97 in data set [3], −1.08 in data set [4], −1.12 in data set [5] and −0.63 in data set [6]. The IC50 came to 2100 nM in data set [3]; 2700 nM in data set [4]; 3000 nM in data set [5]; 960 nM in data set [6] (Homo sapiens, MCF7, 72 h).
Take `C[C@@H]1CC[C@@H]([C@](O)(CNCc2ccc(F)cc2)COCc2ccc(F)cc2)[C@H](OCc2ccc(F)cc2)C1` [Compound 45a]: in data set [1], the solubility (kinetic) at 2 h was 122 ± 4.5 µM (≈ 64.4 µg/mL). Besides, in data set [2], the Papp at 4 h, 500 μM stood at 33.3 ± 3 ×10⁻⁶ cm/s. Moreover, the “Lipophilic efficiency (LipE = pIC50 – logP)” value is recorded as −1.12 in data set [3], −1.02 in data set [4], −1.23 in data set [5] and −0.69 in data set [6]. Besides, the IC50 was 2300 nM in data set [3]; 1800 nM in data set [4]; 2900 nM in data set [5]; less than 1000 nM in data set [6] (Homo sapiens, MCF7, 72 h); 840 nM in data set [6].
In data set [1], `COc1ccc(CNC[C@](O)(COCc2ccc(F)cc2)[C@@H]2CC[C@@H](C)C[C@H]2OCc2ccc(F)cc2)cc1` [Compound 46a] registered a solubility (kinetic) at 2 h of 88 ± 0.9 µM (≈ 47.5 µg/mL). This compound also had an apparent permeability (Papp) at 4 h, 500 μM in data set [2] of 29.5 ± 3.6 ×10⁻⁶ cm/s. Moreover, the “Lipophilic efficiency (LipE = pIC50 – logP)” value is −1.12 in data set [3], −1.22 in data set [4] and −1.33 in data set [5]. Also, the IC50 in data set [3] was 1500 nM; in data set [4], 1900 nM; in data set [5], 2500 nM; in data set [6] (Homo sapiens, MCF7, 72 h), less than 1000 nM; in data set [6], 900 nM.
As to `COc1ccc(COC[C@@](O)(CNCc2ccccc2)[C@@H]2CC[C@@H](C)C[C@H]2OCc2ccc(OC)cc2)cc1` [Compound 50a], the solubility (kinetic) at 2 h in data set [1] worked out at 202 ± 1 µM (≈ 108 µg/mL). In data set [2], this compound came in with a Papp at 4 h, 500 μM of 32.4 ± 7.6 ×10⁻⁶ cm/s. Moreover, the “Lipophilic efficiency (LipE = pIC50 – logP)” value in data set [3] is given as −0.88; in data set [4], −1.01; in data set [5], −1.23; in data set [6], −0.83. The IC50 in data set [3] is 1600 nM; in data set [4], 2200 nM; in data set [5], 3700 nM; in data set [6] (Homo sapiens, MCF7, 72 h), 1400 nM.
Consider `COc1ccc(COC[C@@](O)(CNCc2ccc(F)cc2)[C@@H]2CC[C@@H](C)C[C@H]2OCc2ccc(OC)cc2)cc1` [Compound 51a], for which the solubility (kinetic) at 2 h in data set [1] is 259 ± 1.3 µM (≈ 143 µg/mL). This compound also gave a Papp at 4 h, 500 μM in data set [2] of 19.7 ± 1.6 ×10⁻⁶ cm/s. For the same compound, the “Lipophilic efficiency (LipE = pIC50 – logP)” value in data set [3] was −0.80; in data set [5], −1.08; in data set [6], −0.84. Also, the IC50 in data set [3] was determined as 1500 nM; in data set [4], 1900 nM; in data set [5] it was 2800 nM; in data set [6] (Homo sapiens, MCF7, 72 h) it was 1600 nM.
With `COc1ccc(CNC[C@](O)(COCc2ccc(OC)cc2)[C@@H]2CC[C@@H](C)C[C@H]2OCc2ccc(OC)cc2)cc1` [Compound 52a], the solubility (kinetic) at 2 h in data set [1] was 107 ± 2.6 µM (≈ 60.3 µg/mL). This compound returned a Papp at 4 h, 500 μM in data set [2] of 23.7 ± 3.8 ×10⁻⁶ cm/s. The “Lipophilic efficiency (LipE = pIC50 – logP)” value was −0.40 in data set [3], −0.50 in data set [4], −0.57 in data set [5] and −0.43 in data set [6]. The concentration for half-maximal inhibition (IC50) in data set [3] was 1300 nM; in data set [4], 1700 nM; in data set [5], 2000 nM; in data set [6] (Homo sapiens, MCF7, 72 h) it was 1400 nM.

The record behind these values is PMC11168086 (RSC Advances, 2024).
